These results are taken from ChEMBL document CHEMBL1146466, “Immunomodulatory constituents from an Ascomycete, Chaetomium seminudum” (J Nat Prod, 2004).

Converted amounts (≈) assume the structure as drawn. Bounds are passed on as bounds.

Test [1] is described as follows: Immunosuppressive activity in BALB/c mouse splenic T lymphocytes assessed as inhibition of Con A-induced cell proliferation after 72 hrs by MTT assay. The test is classed as functional, cell-based. The gist of the method: (§1)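 Splenocytes from three male BALB/c mice (7-11 weeks) at 8.0 × 10^6 cells/mL in FBS/RPMI, stimulated with LPS (B cells) or Con A (T cells) at 70% of the optimum dose from a dose-response curve. Samples were dissolved in 1.0% EtOH/medium and incubated 72 h at 37 °C in 5% CO2. MTT (5.0 mg/mL stock) was added for 4 h, formazan extracted into DMSO, and A570/630 read. Proliferation was expressed as % of no-sample control, in triplicate. IC50 came from a 7-concentration curve.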
Background: Formazan colour is commonly taken as a measure of viable cells.

The nature of test [2]: Immunosuppressive activity in BALB/c mouse splenic B lymphocytes assessed as inhibition of LPS-induced cell proliferation after 72 hrs by MTT assay. Format: functional, cell-based. The gist of the method: as §1

Take `CN1C(=O)[C@]2(Cc3cn([C@]45C[C@@]67SSS[C@@](CO)(C(=O)N6[C@H]4Nc4ccccc45)N(C)C7=O)c4ccccc34)SS[C@@]1(CO)C(=O)N2C` [CHETOSEMINUDIN A]: the half-inhibitory concentration (IC50) (commonly the concentration that inhibits the measured activity by half) in test [1] was determined as 180 ng/mL (≈ 242 nM); in test [2] it was 130 ng/mL (≈ 175 nM). The like results for `CN1C(=O)[C@]2(Cc3cn([C@]45C[C@@]67SS[C@@](CO)(C(=O)N6[C@H]4Nc4ccccc45)N(C)C7=O)c4ccccc34)SS[C@@]1(CO)C(=O)N2C` [CHETOMIN] were, in that order, 170 ng/mL (≈ 239 nM) and 90 ng/mL (≈ 127 nM). As for `CS[C@]1(CO)NC(=O)[C@](Cc2c[nH]c3ccccc23)(SC)NC1=O` [CHETOSEMINUDIN C], the concentration for half-maximal inhibition (IC50) in test [1] was above 50000 ng/mL. As for `C=CC[C@@H]1/C=C(\C)C[C@H](C)C[C@H](OC)[C@H]2O[C@@](O)(C(=O)C(=O)N3CCCC[C@H]3C(=O)O[C@H](/C(C)=C/[C@@H]3CC[C@@H](O)[C@H](OC)C3)[C@H](C)[C@@H](O)CC1=O)[C@H](C)C[C@@H]2OC` [TACROLIMUS ANHYDROUS], the IC50 turned out to be 0.015 ng/mL (≈ 0.0187 nM) in test [1] and 1.6 ng/mL (≈ 1.99 nM) in test [2]. Turning to `CS[C@]1(Cc2c[nH]c3ccccc23)NC(=O)[C@](CO)(SC)N(C)C1=O` [CHETOSEMINUDIN B], the IC50 in test [1] was 24000 ng/mL (≈ 63200 nM). Regarding `Cn1cnc([N+](=O)[O-])c1Sc1ncnc2[nH]cnc12` [AZATHIOPRINE], the half-maximal inhibitory concentration (IC50) in test [1] and in test [2] was 2700 ng/mL (≈ 9740 nM) in each case.
